From ChEMBL document CHEMBL1132183 (J Med Chem, 1999) come the findings set out here.

pKi: −log10 of the molar value.

Broadly, the pKi is the Ki on a negative log10 scale, so that one unit is a factor of ten. Higher therefore signals a low Ki.

Assay [1] addresses T1, Alpha-1A adrenergic receptor (Homo sapiens, UniProt P35348).
T1 sequence (P35348 whole entry): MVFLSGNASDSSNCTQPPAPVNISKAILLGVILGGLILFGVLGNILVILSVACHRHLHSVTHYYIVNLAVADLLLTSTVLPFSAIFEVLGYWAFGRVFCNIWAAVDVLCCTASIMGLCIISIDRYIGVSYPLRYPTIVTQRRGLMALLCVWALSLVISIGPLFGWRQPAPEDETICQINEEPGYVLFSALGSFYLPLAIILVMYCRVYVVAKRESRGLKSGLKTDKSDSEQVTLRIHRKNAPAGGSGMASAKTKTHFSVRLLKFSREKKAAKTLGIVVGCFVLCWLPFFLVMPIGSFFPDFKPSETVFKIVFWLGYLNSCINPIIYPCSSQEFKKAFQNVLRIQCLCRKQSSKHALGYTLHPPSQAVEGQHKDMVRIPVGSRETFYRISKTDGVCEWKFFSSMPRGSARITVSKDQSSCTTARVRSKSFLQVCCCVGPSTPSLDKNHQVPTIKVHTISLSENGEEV
Description: Displacement of [3H]prazosin from human cloned Alpha-1A adrenergic receptor. The method, boiled down:
(§1)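 CHO cells stably transfected with each human α1 subtype; 30 μg membrane protein in 50 mM Tris-HCl pH 7.4 with 0.1–0.4 nM [3H]prazosin, 30 min at 25 °C. Competitors 1 pM–10 μM. Nonspecific binding defined with 10 μM phentolamine. Filtration, scintillation counting. Ki by Cheng–Prusoff; 2–3 experiments in triplicate.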
(In general: In a radioligand displacement assay an active substance lowers the binding of a labelled ligand.)

For assay [2], the target named is T2, Alpha-1B adrenergic receptor (Homo sapiens, UniProt P35368).
T2 sequence (P35368 whole entry): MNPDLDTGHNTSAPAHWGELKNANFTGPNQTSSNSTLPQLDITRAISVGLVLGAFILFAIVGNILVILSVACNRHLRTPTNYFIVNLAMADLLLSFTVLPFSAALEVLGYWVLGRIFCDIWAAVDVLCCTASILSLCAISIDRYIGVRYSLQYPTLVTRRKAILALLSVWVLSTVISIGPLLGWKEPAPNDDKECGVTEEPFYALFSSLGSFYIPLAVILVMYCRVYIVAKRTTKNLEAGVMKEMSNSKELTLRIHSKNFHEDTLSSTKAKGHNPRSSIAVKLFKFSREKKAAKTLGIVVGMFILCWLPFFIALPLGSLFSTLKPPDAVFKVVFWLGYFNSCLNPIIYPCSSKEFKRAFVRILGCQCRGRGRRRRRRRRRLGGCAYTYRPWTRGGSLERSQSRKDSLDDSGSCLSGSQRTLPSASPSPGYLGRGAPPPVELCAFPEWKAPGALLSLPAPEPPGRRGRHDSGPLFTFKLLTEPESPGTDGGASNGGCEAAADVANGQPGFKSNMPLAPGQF
Description: Displacement of [3H]prazosin from human cloned Alpha-1B adrenergic receptor. In short, it runs like this:
as §1

The target of assay [3] is T3, 5-hydroxytryptamine receptor 1A (Homo sapiens, UniProt P08908).
T3 sequence (P08908 whole entry): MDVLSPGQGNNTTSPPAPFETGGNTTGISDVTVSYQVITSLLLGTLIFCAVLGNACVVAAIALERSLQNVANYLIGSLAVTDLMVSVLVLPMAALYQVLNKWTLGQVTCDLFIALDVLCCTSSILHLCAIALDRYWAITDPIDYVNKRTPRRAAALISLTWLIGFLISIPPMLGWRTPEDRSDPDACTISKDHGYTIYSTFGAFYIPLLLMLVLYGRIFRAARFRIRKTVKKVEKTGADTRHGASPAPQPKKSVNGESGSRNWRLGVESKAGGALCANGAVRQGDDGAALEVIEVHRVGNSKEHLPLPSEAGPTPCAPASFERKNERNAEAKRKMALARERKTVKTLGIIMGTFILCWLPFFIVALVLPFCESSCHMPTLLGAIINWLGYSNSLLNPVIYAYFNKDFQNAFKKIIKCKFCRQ
Description: Displacement of [3H]8-hydroxy-2-(di-n-propylamino)tetralin from human 5-hydroxytryptamine 1A receptor. The method, boiled down: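 Membranes of HeLa cells stably transfected with human 5-HT1A (genomic clone G-21), in 50 mM Tris-HCl pH 7.4, 2.5 mM MgCl2, 10 μM pargiline. […] Nonspecific binding defined with 10 μM 5-HT. Filtration, scintillation counting. Ki by Cheng–Prusoff; 2–3 experiments in triplicate.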

Assay [4] addresses T4, 5-hydroxytryptamine receptor 1A (Homo sapiens) (UniProt P08908).
T4 sequence (whole entry): T3 sequence (P08908 whole entry)
Description: Agonist efficacy on 5-hydroxytryptamine 1A receptor subtype. Format: functional. In short, it runs like this:
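[35S]GTPγS binding in membranes of HeLa cells stably expressing human 5-HT1A, in 20 mM HEPES, 3 mM MgSO4, 120 mM NaCl pH 7.4. Preincubation 20 min at 30 °C with 30 μM GDP and drug (0.1 nM–100 μM), then 150–250 pM [35S]GTPγS for 30 min at 30 °C. Stimulation above basal was scaled to the 5-HT maximum (100%). Emax and pD2 came from curve fits; triplicate, 2–3 sessions.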

With `O[C@H]1[C@@H](NC[C@H]2COc3ccccc3O2)CC[C@@H]1Oc1ccccc1`, the pKi in assay [1] was 6.41; in assay [2] it was 5.74; in assay [3], 9.08. In assay [4], this compound returned a Max of 82%.

With `O[C@@H]1[C@H](NC[C@H]2COc3ccccc3O2)CC[C@H]1Oc1ccccc1`, the pKi in assay [1] was 7.44; in assay [3], 8.26. In assay [4], this compound returned a Max of 100%.

Regarding `O[C@H]1[C@@H](NC[C@@H]2COc3ccccc3O2)CC[C@@H]1Oc1ccccc1`, the values for the pKi in assay [1], in assay [2] and in assay [3] were 6.02, < 6.00 and 8.43, respectively. Besides, the Max in assay [4] amounted to 96%.

As for `O[C@@H]1[C@H](NC[C@@H]2COc3ccccc3O2)CC[C@H]1Oc1ccccc1`, the figures for the pKi in assay [1], in assay [2] and in assay [3] were 7.11, 7.03 and 7.65, respectively. In addition, the Max in assay [4] was found to be 23%.
